Assay results: ChEMBL document CHEMBL1158380 (Eur J Med Chem, 2009)

Experiments:
[1] = system: MCF7; assay: Antiproliferative activity against human MCF7 cells after 48 hrs by sulforhodamine B assay; format: functional, cell-based; settings: MCF7, 48 h
In short: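 MCF-7 cells from the NCI screening program, grown as monolayers in RPMI 1640 with 5% FBS at 37 °C in humidified 5% CO2. Cells were seeded 24 h before compound addition (DMSO, final 1% v/v) at varying concentrations.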

[2] = organism: Bos taurus; assay: Displacement of [3H]colchicine from bovine brain tubulin at 5 uM by scintillation counting
In short: (§1)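 Electrophoretically homogeneous bovine brain tubulin (1.0 µM, 0.1 mg/mL) in a tubulin-stabilizing buffer with 5.0 µM [3H]colchicine and compound at 1.0, 5.0 or 50 µM, final DMSO 5% (v/v). Incubation was 10 min at 37 °C. Reactions were stopped with ice water and filtered through stacked DEAE-cellulose filters. Read-out is % inhibition of colchicine binding.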

[3] = organism: Bos taurus; assay: Displacement of [3H]colchicine from bovine brain tubulin at 50 uM by scintillation counting; in short: as §1
[4] = Inhibition of bovine brain tubulin by spectrophotometry; parameters: species or system Bos taurus
In short: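 Assembly of electrophoretically homogeneous bovine brain tubulin at 10 µM (1.0 mg/mL) in 0.8 M monosodium glutamate pH 6.6 with 4% DMSO. Tubulin was preincubated with compound at varying concentrations for 15 min at 30 °C without GTP, chilled, then 0.4 mM GTP was added. After a jump from 0 to 30 °C, turbidity at 350 nm was followed for 20 min.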

[5] = organism: Bos taurus; assay: Displacement of [3H]colchicine from bovine brain tubulin at 1 uM by scintillation counting
[6] = system: MDA-MB-435; assay: Cytotoxicity against human MDA-MB-435 cells after 72 hrs by MTT assay; format: functional, cell-based; settings: MDA-MB-435, 72 h
In short: (§2)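 Four human tumour lines (MDA/MB-435, HCT-8, SF-295, HL-60) were exposed to compound at 0.0009–5 µg/mL for 72 h. Growth was quantified by living-cell reduction of MTT to blue formazan.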

[7] = system: HCT-8; assay: Cytotoxicity against human HCT8 cells after 72 hrs by MTT assay; format: functional, cell-based; settings: HCT-8, 72 h; in short: as §2
[8] = system: SF-295; assay: Cytotoxicity against human SF295 cells after 72 hrs by MTT assay; format: functional, cell-based; settings: SF-295, 72 h; in short: as §2
[9] = system: HL-60; assay: Cytotoxicity against human HL60 cells after 72 hrs by MTT assay; format: functional, cell-based; settings: HL-60, 72 h; in short: as §2

SMILES | IC50 [1] [nM] | Activity [2] [%] | Activity [3] [%] | IC50 [4] [nM] | Activity [5] [%] | IC50 [6] [nM] | IC50 [7] [nM] | IC50 [8] [nM] | IC50 [9] [nM]
COc1ccc(/C=C/c2cc(OC)c(OC)c(OC)c2)cc1O [E-COMBRETASTATIN A-4] | 1.4 | – | – | – | 85 | – | – | – | –
COc1ccc(C(=O)c2cc(OC)c(OC)c(OC)c2)cc1O [PHENSTATIN] | 34 | 78 | – | 730 | 70 | – | – | – | –
COc1ccc([S+]([O-])c2cc(OC)c(OC)c(OC)c2)cc1 (centres undefined) | 2200 | 16 | 41 | 31000 | – | 280 | 470 | 1460 | 340
COc1ccc(S(=O)(=O)c2cc(OC)c(OC)c(OC)c2)cc1 | 2600 | 18 | 53 | > 40000 | – | 2320 | 12200 | 8100 | 4750
COc1ccc(/C=C/c2cc(OC)c(OC)c(OC)c2)cc1 | 4.8 | 97 | – | 1100 | 74 | – | – | – | –
COc1ccc(Sc2cc(OC)c(OC)c(OC)c2)cc1 | 16 | 89 | – | 1200 | 56 | 3 | 40 | 30 | 3
COc1ccc(C(=O)c2cc(OC)c(OC)c(OC)c2)cc1 | 160 | 50 | 95 | 2200 | – | – | – | – | –

Further lines, with some results ahead:

IC50 [1] [nM] | Activity [2] [%] | Activity [3] [%] | IC50 [4] [nM] | SMILES | Activity [5] [%] | IC50 [6] [nM] | IC50 [7] [nM] | IC50 [8] [nM] | IC50 [9] [nM]
78 | 50 | 89 | 2600 | COc1ccc(CCc2cc(OC)c(OC)c(OC)c2)cc1 | – | – | – | – | –
13 | 67 | – | 1600 | COc1ccc(CCc2cc(OC)c(OC)c(OC)c2)cc1O | 49 | – | – | – | –
130 | 36 | 83 | 4000 | COc1ccc(Cc2cc(OC)c(OC)c(OC)c2)cc1 | – | – | – | – | –
59 | 44 | 91 | 2900 | COc1ccc(Cc2cc(OC)c(OC)c(OC)c2)cc1O | – | – | – | – | –
